Reference: ChEMBL document CHEMBL3351495, “Anti-inflammatory components of Chrysanthemum indicum flowers” (Bioorg Med Chem Lett, 2015)
Activity calls are given as the source filed them. The calls are words filed in the database; no cut-off is given here.

Key:
RAW264.7 [1] = assay: Cytotoxicity against mouse RAW264.7 cells at 50 uM by MTT assay; assay type: cell-based; settings: raw264.7, 50 µM
RAW264.7 [2] = assay: Antiinflammatory activity in mouse RAW264.7 cells assessed as inhibition of LPS-stimulated nitric oxide production at 0.4 to 10 uM after 24 hrs by Griess assay; assay type: functional, cell-based
How it was run: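 NO made by LPS-stimulated RAW 264.7 cells was measured by Griess reaction. Each compound was screened at 0.4, 2.0 and 10.0 μM, all below the 50 μM level checked for viability by MTT. Results are mean ± SD from at least three independent experiments run in triplicate.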

RAW264.7 [3] = assay: Antiinflammatory activity in mouse RAW264.7 cells assessed as inhibition of LPS-stimulated TNFalpha production at 0.4 to 2 uM by ELISA; assay type: functional, cell-based
How it was run: (§1)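 RAW 264.7 cells were stimulated with LPS, with or without each compound at 0.4, 2.0 and 10.0 μM, and secreted TNF-α was measured. Concentrations were kept below 50 μM, the level checked by MTT for viability. Values are mean ± SD from at least three independent experiments, each run in triplicate.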

RAW264.7 [4] = assay: Antiinflammatory activity in mouse RAW264.7 cells assessed as inhibition of LPS-stimulated TNFalpha production at 2 uM by ELISA; assay type: functional; how it was run: as §1
RAW264.7 [5] = assay: Antiinflammatory activity in mouse RAW264.7 cells assessed as inhibition of LPS-stimulated TNFalpha production at 10 uM by ELISA; assay type: functional; how it was run: as §1
RAW264.7 [6] = assay: Inhibition of COX2 protein expression in LPS-stimulated mouse RAW264.7 cells by Western blot analysis; assay type: functional, cell-based
How it was run: (§2)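 RAW 264.7 cells exposed to LPS (1 μg/ml) with or without test agent at 0.4, 2 and 10 μM. Celecoxib (1 μM) served as reference. COX-2 and iNOS protein detected by Western blot, with actin as loading control.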

RAW264.7 [7] = assay: Antiinflammatory activity in mouse RAW264.7 cells assessed as inhibition of LPS-stimulated nitric oxide production at 10 uM after 24 hrs by Griess assay; assay type: functional; settings: RAW264.7, 24 h
How it was run: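 Nitrite in the medium measured by Griess reaction and given as % inhibition of NO production. Celecoxib (1.0 μM) served as reference. Mean SD of at least three independent experiments, each in triplicate.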

RAW264.7 [8] = assay: Inhibition of iNOS protein expression in LPS-stimulated mouse RAW264.7 cells by Western blot analysis; assay type: functional, cell-based; how it was run: as §2

| Structure (SMILES) | Activity (RAW264.7 [1]) | inhibition (RAW264.7 [2]) | inhibition (RAW264.7 [3]) | inhibition at 2 µM (RAW264.7 [4]) | inhibition at 10 µM (RAW264.7 [5]) | inhibition (RAW264.7 [6]) | inhibition at 10 µM (RAW264.7 [7]) | inhibition (RAW264.7 [8]) |
| --- | --- | --- | --- | --- | --- | --- | --- | --- |
| OC[C@H]1O[C@@H](OCc2ccccc2)[C@H](O)[C@@H](O)[C@@H]1O | Non-toxic | inactive | inactive | – | – | – | – | – |
| COc1cc(-c2oc3cc(O)cc(O)c3c(=O)c2O[C@@H]2O[C@H](CO)[C@@H](O)[C@H](O)[C@H]2O)ccc1O | Non-toxic | inactive | – | – | – | – | – | – |
| COC(=O)[C@]1(O)C[C@@H](O)[C@@H](OC(=O)/C=C/c2ccc(O)c(O)c2)[C@H](O)C1 | Non-toxic | inactive | inactive | – | – | – | – | – |
| CC[C@H](C)C(=O)OC[C@@H]1O[C@@]2(C(=O)OC)C[C@@H](O)[C@@H](O)[C@@H]1O2 | Non-toxic | inactive | – | 14.4% | 22% | – | – | – |
| CC1=C(C/C=C\CCO[C@@H]2O[C@H](CO)[C@@H](O)[C@H](O)[C@H]2O)C(=O)CC1 | Non-toxic | inactive | – | 11.8% | 23% | – | – | – |
| COC(=O)[C@]1(O)C[C@@H](OC(=O)/C=C/c2ccc(O)c(O)c2)[C@@H](O)[C@H](OC(=O)/C=C/c2ccc(O)c(O)c2)C1 | Non-toxic | inactive | – | – | – | – | – | – |
| COC(=O)[C@]1(O)C[C@@H](O)[C@@H](OC(=O)/C=C/c2ccc(O)c(O)c2)[C@H](OC(=O)/C=C/c2ccc(O)c(O)c2)C1 | Non-toxic | inactive | inactive | – | 13% | – | – | – |
| OC[C@H]1O[C@@H](OCCc2ccccc2)[C@H](O)[C@@H](O)[C@@H]1O | Non-toxic | inactive | inactive | – | 13% | – | – | – |
| O=c1cc(-c2ccc(O)cc2)oc2cc(O[C@@H]3O[C@H](CO)[C@@H](O)[C@H](O)[C@H]3O)cc(O)c12 [APIGETRIN] | Non-toxic | inactive | – | – | – | – | – | – |
| COC(=O)[C@]1(O)C[C@@H](O)[C@@H](O)[C@H](OC(=O)/C=C/c2ccc(O)c(O)c2)C1 [CHLOROGENIC ACID METHYL ESTER] | Non-toxic | inactive | inactive | – | – | – | – | – |
| O=C(/C=C/c1ccc(O)c(O)c1)O[C@@H]1C[C@](O)(C(=O)O)C[C@@H](O)[C@H]1O [CHLOROGENIC ACID] | Non-toxic | inactive | – | 16.1% | 24.7% | – | – | – |
| O=C(/C=C/c1ccc(O)c(O)c1)O[C@@H]1C[C@@](OC(=O)/C=C/c2ccc(O)c(O)c2)(C(=O)O)C[C@@H](O)[C@@H]1O [CYNARIN] | Non-toxic | inactive | inactive | – | – | – | – | – |
| COc1cc(CCCO)cc(OC)c1O[C@@H]1O[C@H](CO)[C@@H](O)[C@H](O)[C@H]1O [DIHYDROSYRINGIN] | Non-toxic | inactive | inactive | – | 13% | – | – | – |
| O=c1cc(-c2ccc(O)c(O)c2)oc2cc(O[C@@H]3O[C@H](CO)[C@@H](O)[C@H](O)[C@H]3O)cc(O)c12 [GALUTEOLIN] | Non-toxic | inactive | inactive | – | 13% | – | – | – |
| O=c1c(O)c(-c2ccc(O)c(O)c2)oc2cc(O)cc(O)c12 [QUERCETIN] | Non-toxic | – | inactive | – | 13% | Dose-dependent effect | 46.1% | Dose-dependent effect |
| O=c1c(O)c(-c2ccc(O)c(O)c2)oc2cc(O[C@@H]3O[C@H](CO)[C@@H](O)[C@H](O)[C@H]3O)cc(O)c12 [QUERCIMERITRIN] | Non-toxic | – | inactive | – | 13% | Dose-dependent effect | 36.5% | Dose-dependent effect |
| COc1cc(/C=C/CO)cc(OC)c1O[C@@H]1O[C@H](CO)[C@@H](O)[C@H](O)[C@H]1O [SYRINGIN] | Non-toxic | inactive | inactive | – | 13% | – | – | – |
| COc1cc(-c2cc(=O)c3c(O)cc(O)cc3o2)cc(OC)c1O [TRICIN] | Non-toxic | inactive | – | – | – | – | – | – |
